Source: ChEMBL document CHEMBL3244028, “Synthesis and antiinflammatory activity of 6,11-dihydro-11-oxodibenzo[b,e]thiepinalkanoic acids and related compounds” (J Med Chem, 1978)

Key:
Rattus norvegicus [1] = assay: Antiinflammatory activity in rat assessed as inhibition of carrageenan-induced paw edema compound administered orally 1 hr prior challenge relative to phenylbutazone; assay type: functional
In short: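 Female rats, 80-90 g, given test agent in "Government diluting fluid" 1 h before carrageenan injection into one hind paw. Rats killed 4 h after dosing; both hind paws excised and weighed. Potency relative to phenylbutazone read from dose-response plots of percent weight increase of inflamed over noninflamed paw. Usually at least three doses, six rats per dose.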

Mus musculus = assay: Analgesic activity in mouse assessed as inhibition of phenylquinone-induced writhing administered orally 20 mins prior challenge relative to aspirin; assay type: functional
In short: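 Male mice, 18-20 g, dosed orally in "Government diluting fluid" vehicle, then given phenylquinone intraperitoneally 20 min later. Writhing observed over the following 10 min. Eight to ten mice per dose. Potency relative to aspirin taken from dose-response plots.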

Rattus norvegicus [2] = assay: Antiinflammatory activity in rat assessed as inhibition of cotton pellet granuloma at 0.5 to 4 mg/kg/day, po administered for 7 days starting same day of challenge measured on day 7 relative to indomethacin; assay type: functional
In short: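 Cotton pellet granuloma in rats, by a modification of Meier's method. Vehicle "Government diluting fluid".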

Rattus norvegicus [3] = assay: Antiinflammatory activity in rat arthritis model assessed as inhibition of Freund's adjuvant-induced swelling compound administered orally bid for 17 days starting on day 1 of challenge measured on day 18 relative to naproxen; assay type: functional
Canis familiaris = assay: Toxicity in dog assessed as emesis at 5 mg/kg, po administered as single dose; assay type: organism-based, Canis lupus familiaris; design: dose 5 mg/kg, route oral; settings: in vivo
In short: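 Dogs given one oral dose (5, 10 or 30 mg/kg). Animals watched for signs of gastrointestinal intolerance, including emesis.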

Rattus norvegicus [4] = organism: Rattus norvegicus; assay: Toxicity in rat assessed as gastric irritation (erosion) in starved rats; settings: in vivo

| SMILES | fold change (FC) (Rattus norvegicus [1]) | fold change (FC) (Mus musculus) | fold change (FC) (Rattus norvegicus [2]) | fold change (FC) (Rattus norvegicus [3]) | Activity (Canis familiaris) | ED50 (Rattus norvegicus [4]) [mg/kg] |
| --- | --- | --- | --- | --- | --- | --- |
| C1CCC(NC2CCCCC2)CC1.CC(C(=O)O)c1ccc2c(c1)CSc1ccccc1C2=O (stereo not given) | 2 | 2.5 | – | – | – | – |
| O=C(O)Cc1ccc2c(c1)C(=O)c1ccccc1CS2 | 0.3 | 1.5 | – | – | – | – |
| O=C(O)Cc1ccc2c(c1)CC(=O)c1ccccc1O2 | <0.6 | <0.2 | – | – | – | – |
| O=C(O)Cc1ccc2c(c1)Sc1ccccc1CC2 | 0.2 | 2 | – | – | – | – |
| O=C(O)Cc1ccc2c(c1)Sc1ccccc1C=C2 | <0.2 | <1 | – | – | – | – |
| O=C(O)Cc1ccc2c(c1)C=Cc1ccccc1O2 | <0.4 | 0.3 | – | – | – | – |
| O=C(O)Cc1ccc2c(c1)C=Cc1ccccc1S2(=O)=O | 0.4 | 0.4 | – | – | – | – |
| O=C(O)Cc1ccc2c(c1)CCc1ccccc1S2 | 7 | 3 | 0.07 | 0.5 | – | – |
| C1CCC(NC2CCCCC2)CC1.CC(C(=O)O)c1ccc2c(c1)CCc1ccccc1S2 (racemic) | 3 | 5 | – | – | – | – |
| CC(C(=O)O)c1ccc2c(c1)SCc1sccc1C2=O (racemic) | 13 | 20 | – | – | – | – |
| O=C(O)Cc1ccc2c(c1)[S+]([O-])Cc1ccccc1C2=O (racemic) | 0.5 | <=0.5 | – | – | – | – |
| O=C(O)Cc1ccc2c(c1)C=Cc1ccccc1S2 | 2 | <1 | – | – | – | – |
| O=C(O)Cc1ccc2c(c1)SCc1ccccc1C2 | 2 | 1 | – | – | – | – |
| O=C(O)Cc1ccc2c(c1)CCc1ccccc1[S+]2[O-] (racemic) | <=0.2 | 0.8 | – | – | – | – |
| O=C(O)Cc1ccc2c(c1)Sc1ccccc1C(=O)C2 | 0.4 | 1 | – | – | – | – |
| C1CCC(NC2CCCCC2)CC1.CCC(C(=O)O)c1ccc2c(c1)SCc1ccccc1C2=O (stereo not given) | 20 | 4 | – | – | – | – |
| O=C(O)Cc1ccc2c(c1)CCc1ccccc1S2(=O)=O | 0.4 | 1 | – | – | – | – |
| CC(C(=O)O)c1ccc2c(c1)SCc1ccccc1C2=O (racemic) | 115 | 20 | 2 | 70 | Toxic | 2 |
| O=C(O)Cc1ccc2c(c1)SCc1ccccc1C2O (racemic) | <1 | <0.3 | – | – | – | – |
| O=C(O)Cc1ccc2c(c1)S(=O)(=O)Cc1ccccc1C2=O | <0.2 | 0.2 | – | – | – | – |
| O=C(O)Cc1ccc2c(c1)CCc1ccccc1O2 | 0.4 | 1 | – | – | – | – |
| O=C(O)Cc1ccc2c(c1)CSc1ccccc1C2=O | 1 | 1 | – | – | – | – |
| O=C(O)Cc1ccc2c(c1)SCc1sccc1C2=O | 4 | 4 | – | – | – | – |
| O=C(O)Cc1ccc2c(c1)CC(=O)c1ccccc1S2 | 0.4 | 1 | – | – | – | – |
| O=C(O)Cc1cccc2c1SCc1ccccc1C2=O | <0.4 | – | – | – | – | – |
| O=C(O)Cc1ccc2c(c1)SCc1ccccc1C2=O [TIOPINAC] | 40 | 14 | 0.8 | 10 | Non-toxic | – |
